From PubChem BioAssay
An excerpt weighted towards active compounds, which were near 2.7% of everything screened.
RBBP9 inh = inhibitors of human serine hydrolase RBBP9; O75884; recombinant RBBP9, FP-Rh probe fluorescence polarization; inhibition, % at 7.94 µM; 220,000 tested, 0.2% active;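 active means inhibition above the campaign mean of all tested compounds plus 3 SD, cut at about 14% in these data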;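 further: plate controls were DMSO wells with RBBP9 for no effect and wells lacking RBBP9 protein for full effect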
Target sequence (O75884 whole entry, looked up): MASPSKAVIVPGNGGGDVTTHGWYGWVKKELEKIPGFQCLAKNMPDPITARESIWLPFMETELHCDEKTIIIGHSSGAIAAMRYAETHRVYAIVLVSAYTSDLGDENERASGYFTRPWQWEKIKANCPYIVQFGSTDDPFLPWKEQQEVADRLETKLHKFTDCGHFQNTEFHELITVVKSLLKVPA
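Assay system: recombinant human RBBP9; Reagent: Serine-hydrolase probe FP-Rh, 375 nM pre-mixing; Doses: 7.94 µM single dose, 0.794% DMSO; Incubation: 30 min then 45 min, 25 °C; Detection: fluorescence polarization (mP), excitation 525 nm, emission 598 nm; Evaluation: percent inhibition from mP, scaled between DMSO and no-protein wells.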
PAFAH2 inh = inhibitors of human PAFAH2; Q99487; recombinant PAFAH2, FP-rhodamine activity probe, fluorescence polarization; inhibition, % at 3.39 µM; 340,000 tested, 0.99% active; AID 492956;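 active means inhibition above the mean over all tested compounds plus 3 SD, cut at about 30% in these data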;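 further: inhibitors block probe labeling of enzyme so polarization drops; 0% = enzyme with DMSO and 100% = wells lacking PAFAH2 protein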
pPAFAH inh = pPAFAH (human) enzyme inhibition; Q13093; recombinant pPAFAH, FP-rhodamine probe fluorescence polarization; inhibition, % at 3.39 µM; 330,000 tested, 1.5% active; AID 463082;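 active means inhibition above the mean inhibition across the screen plus 3 SD, cut at about 25% in these data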;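 further: inhibitors block binding of the rhodamine activity-based probe so polarization drops; 0% = enzyme with DMSO and 100% = wells lacking pPAFAH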
PAFAH1B3 FP inh = blocks human PAF acetylhydrolase 1B catalytic subunit 3; Q15102; recombinant PAFAH1B3, FP-rhodamine probe, fluorescence polarization; inhibition, % at 3.39 µM; 340,000 tested, 0.28% active; AID 492972;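 active means inhibition above the screen-wide average of all tested compounds plus 3 SD, cut at about 25% in these data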;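 further: 0% = enzyme with DMSO only and 100% = wells lacking PAFAH1B3 protein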
Target sequence (Q15102 whole entry, looked up): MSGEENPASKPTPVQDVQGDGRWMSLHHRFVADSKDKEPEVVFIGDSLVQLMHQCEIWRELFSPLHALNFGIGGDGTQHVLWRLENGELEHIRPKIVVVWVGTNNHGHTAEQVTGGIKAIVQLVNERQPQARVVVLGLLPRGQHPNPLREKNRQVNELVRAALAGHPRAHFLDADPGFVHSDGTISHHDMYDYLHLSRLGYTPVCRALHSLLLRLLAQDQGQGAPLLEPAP
PAFAH1B2 FP inh = inhibitors of human PAFAH1B2 | P68402 | recombinant PAFAH1B2, FP-rhodamine activity probe, fluorescence polarization | inhibition, % at 3.39 µM | 340,000 tested, 1.2% active;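 active means inhibition above the mean of all tested compounds plus 3 SD, cut at about 24% in these data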;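 further: 0% = enzyme with DMSO and 100% = wells lacking PAFAH1B2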
Target sequence (P68402 whole entry, looked up): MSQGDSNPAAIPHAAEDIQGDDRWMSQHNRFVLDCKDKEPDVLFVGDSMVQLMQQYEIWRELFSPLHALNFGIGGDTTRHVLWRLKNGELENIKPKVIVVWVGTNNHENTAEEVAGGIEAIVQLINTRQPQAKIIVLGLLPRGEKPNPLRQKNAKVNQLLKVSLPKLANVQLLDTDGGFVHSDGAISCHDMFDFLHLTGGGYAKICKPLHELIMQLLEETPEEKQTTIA
* marks the source's active call; other numbers are inactive results.

How did O=C(O/N=C1/CCCc2occc21)c1ccc(F)cc1 do in these assays?
RBBP9 inh: -6; PAFAH2 inh: 15; pPAFAH inh: 10; PAFAH1B3 FP inh: 5; PAFAH1B2 FP inh: 6

Results for Cc1cc(NC(=O)C23CC4CC(CC(C4)C2)C3)n[nH]1 ?
RBBP9 inh: -5; PAFAH2 inh: 5; pPAFAH inh: -8; PAFAH1B3 FP inh: 6; PAFAH1B2 FP inh: 23

Results for CCCC[C@@H]1C=C(C(=O)O)[C@H](c2ccc(Cl)cc2)N1S(=O)(=O)c1ccc(C)cc1 ?
PAFAH2 inh: 9; pPAFAH inh: -1; PAFAH1B3 FP inh: 5; PAFAH1B2 FP inh: 28*

What do the screens show for `CCOC(=O)c1ccc(NC(=O)c2nc[nH]c2C(=O)NCCNC(=O)c2[nH]cnc2C(=O)Nc2ccc(C(=O)OCC)cc2)cc1`?
PAFAH2 inh: -2; pPAFAH inh: 1; PAFAH1B3 FP inh: -2; PAFAH1B2 FP inh: 1

Results for C=CCn1c(-c2cccn(Cc3ccc(Cl)cc3)c2=O)n[nH]c1=S ?
RBBP9 inh: 1; PAFAH2 inh: 0; pPAFAH inh: 4; PAFAH1B3 FP inh: 4; PAFAH1B2 FP inh: 33*

What do the screens show for `C=CCn1c(SCC#N)nc2ccccc2c1=O`?
RBBP9 inh: 2; PAFAH2 inh: -10; pPAFAH inh: -1; PAFAH1B3 FP inh: 8; PAFAH1B2 FP inh: 2

How did O=C(O)CCn1c(=S)n(CCC(=O)O)c2ccccc21 do in these assays?
RBBP9 inh: -9; PAFAH2 inh: 2; pPAFAH inh: 4; PAFAH1B3 FP inh: 12; PAFAH1B2 FP inh: 4

How did O=C(O)c1[nH]c2ccc(Br)cc2c1CCN1C(=O)c2cccc([N+](=O)[O-])c2C1=O do in these assays?
RBBP9 inh: -4; PAFAH2 inh: 5; pPAFAH inh: 12; PAFAH1B3 FP inh: 2; PAFAH1B2 FP inh: 53*

What do the screens show for `O=C1CCC/C(=N/Nc2ccc(Cl)cc2)C1`?
RBBP9 inh: -7; PAFAH2 inh: -2; pPAFAH inh: 27*; PAFAH1B3 FP inh: 4; PAFAH1B2 FP inh: 3

How did COC(CNC(=O)CNC(=S)N(CCCN1CCOCC1)Cc1cccs1)OC do in these assays?
RBBP9 inh: -6; PAFAH2 inh: 1; pPAFAH inh: -2; PAFAH1B3 FP inh: 1; PAFAH1B2 FP inh: 1

How did CC(C)(C)c1ccc(C(=O)NN2C(=O)CSC2=S)cc1 do in these assays?
RBBP9 inh: -6; PAFAH2 inh: -11; pPAFAH inh: 8; PAFAH1B3 FP inh: -2; PAFAH1B2 FP inh: 25*

Results for COC(=O)C1CSc2[nH]c(=O)sc2C1c1ccccc1 (stereo unspecified) ?
RBBP9 inh: 0; PAFAH2 inh: 11; pPAFAH inh: 2; PAFAH1B3 FP inh: 3; PAFAH1B2 FP inh: 28*

What do the screens show for `CN(C(=O)COC(=O)c1ccc2[nH]c3c(c2c1)CCCC3)C1CCS(=O)(=O)C1` (stereo unspecified)?
RBBP9 inh: -9; PAFAH2 inh: 0; pPAFAH inh: 1; PAFAH1B3 FP inh: 1; PAFAH1B2 FP inh: 1

How did Cc1ccc(S(=O)(=O)N2CCOCC2)cc1C(=O)OCC(=O)c1ccc(Br)cc1 do in these assays?
PAFAH2 inh: 4; pPAFAH inh: -5; PAFAH1B3 FP inh: -1; PAFAH1B2 FP inh: 26*

What do the screens show for `CCOc1ccc(NC(=O)CS(=O)CC(=O)Nc2cccnc2)cc1` (stereo unspecified)?
PAFAH2 inh: -4; pPAFAH inh: -2; PAFAH1B3 FP inh: 11; PAFAH1B2 FP inh: 2

What do the screens show for `CC(Sc1ccc(Cl)cc1)C(=O)Nc1ccc2c(c1)OCO2` (stereo unspecified)?
RBBP9 inh: -7; PAFAH2 inh: -1; pPAFAH inh: 7; PAFAH1B3 FP inh: -3; PAFAH1B2 FP inh: 4

How did COC(=O)[C@H](C)NC(=O)Nc1ccc(S(N)(=O)=O)cc1 do in these assays?
RBBP9 inh: -12; PAFAH2 inh: 3; pPAFAH inh: 5; PAFAH1B3 FP inh: -1; PAFAH1B2 FP inh: 7

Results for O=C(O)c1cccc(CSc2nc(-c3ccccc3)cc(C(F)(F)F)n2)c1 ?
RBBP9 inh: -7; PAFAH2 inh: -11; pPAFAH inh: 26*; PAFAH1B3 FP inh: 7; PAFAH1B2 FP inh: 2

How did O=C1OCC(CO)(CO)N=C1NNc1ccccc1Cl do in these assays?
RBBP9 inh: -5; PAFAH2 inh: 4; pPAFAH inh: 0; PAFAH1B3 FP inh: 6; PAFAH1B2 FP inh: -4

Results for O=[N+]([O-])c1ccc(S(=O)(=O)NNC(=S)NCCc2ccccc2)cc1 ?
PAFAH2 inh: 2; pPAFAH inh: 7; PAFAH1B3 FP inh: 6; PAFAH1B2 FP inh: 42*

What do the screens show for `COc1ccc(OC)c(-c2nnc3n2N=C(c2ccc(OC)c(OC4CCOC4)c2)CS3)c1` (stereo unspecified)?
PAFAH2 inh: 7; pPAFAH inh: 7; PAFAH1B3 FP inh: 2; PAFAH1B2 FP inh: 6

Results for Cc1cccc2c(N=Nc3ccc(S(=O)(=O)Nc4cccc(Cl)c4)cc3[N+](=O)[O-])c(O)[nH]c12 ?
RBBP9 inh: -4; PAFAH2 inh: 8; pPAFAH inh: 28*; PAFAH1B3 FP inh: 21; PAFAH1B2 FP inh: 26*

Results for O=C(COc1cccnc1[N+](=O)[O-])c1ccc(Cl)s1 ?
RBBP9 inh: 11; PAFAH2 inh: 18; pPAFAH inh: 31*; PAFAH1B3 FP inh: 9; PAFAH1B2 FP inh: 4

What do the screens show for `Cc1cccc(C)c1NC(=O)CN1C(=O)C2CC=CCC2C1=O` (stereo unspecified)?
PAFAH2 inh: 6; pPAFAH inh: 3; PAFAH1B3 FP inh: -7; PAFAH1B2 FP inh: -1

How did N#C/C(=C\c1cccnc1)c1nc2c(s1)CCCC2 do in these assays?
RBBP9 inh: 4; PAFAH2 inh: 8; pPAFAH inh: 1; PAFAH1B3 FP inh: 0; PAFAH1B2 FP inh: -2

Results for O=C(NNC(=O)c1ccccc1F)c1cccc(-n2cccc2)c1 ?
PAFAH2 inh: 13; pPAFAH inh: 26*; PAFAH1B3 FP inh: 0; PAFAH1B2 FP inh: 2

Results for O=c1c2c3c(sc2[nH]c(=S)n1Cc1ccco1)CCC3 ?
RBBP9 inh: -8; PAFAH2 inh: 19; pPAFAH inh: 25*; PAFAH1B3 FP inh: 3; PAFAH1B2 FP inh: 3

Results for COc1ccc2nc(Nc3sc4c(c3C(N)=O)CCCC4)sc2c1 ?
RBBP9 inh: -4; PAFAH2 inh: 0; pPAFAH inh: 26*; PAFAH1B3 FP inh: 19; PAFAH1B2 FP inh: 10

Results for CCOc1ccc2oc(C(=O)OCC(=O)NC3CCCCC3)c(C)c2c1 ?
PAFAH2 inh: 61*; pPAFAH inh: 26*; PAFAH1B3 FP inh: -2; PAFAH1B2 FP inh: -4

How did CCOC(=O)Cc1cc(=O)n2[nH]c(-c3ccc(C)cc3)cc2n1 do in these assays?
RBBP9 inh: -1; PAFAH2 inh: 6; pPAFAH inh: 34*; PAFAH1B3 FP inh: -1; PAFAH1B2 FP inh: 3

How did CC(NC(=O)COC(=O)c1cc(NS(=O)(=O)c2ccc(Cl)c([N+](=O)[O-])c2)ccc1O)C1CC2CCC1C2 (stereo unspecified) do in these assays?
RBBP9 inh: -2; PAFAH2 inh: 25; pPAFAH inh: 28*; PAFAH1B3 FP inh: 4; PAFAH1B2 FP inh: 22

How did CCc1ccc(NC(=O)N2CCN(c3ccc(F)cc3)CC2)cc1 do in these assays?
RBBP9 inh: -6; PAFAH2 inh: 5; PAFAH1B3 FP inh: -4; PAFAH1B2 FP inh: 3
